Experimental data published in ChEMBL document CHEMBL4699542, “Design and synthesis of novel methoxypyridine-derived gamma-secretase modulators” (Bioorg Med Chem, 2020).
Values after ≈ are worked out from the molar mass of the structure shown.

Legend:
Gamma-secretase = experiment: Modulation of gamma secretase in human SH-SY5Y cells overexpressing wild type APP751 assessed as inhibition of amyloid beta (35 to 42 residues) formation incubated for overnight by ELISA; assay type: cell-based
How it was run: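 SHSY5Y-APP751 cells plated at 75K/well and incubated overnight at 37 °C, then treated 24 h over 10 concentrations ([…]–10 μM, 1:3.16 steps, in duplicate). Medium Aβ42 measured by sandwich ELISA (Aβ35–42 capture, AP-conjugated Aβ1–12 detection, CDP-Star luminescence) against an Aβ42 standard curve.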

[1] = Kinetic aqueous solubility of the compound in pH 7.4 PBS buffer by UV/Visible absorbance analysis; assay type: physicochemical; conditions: read-out: Kinetic_solubility
How it was run: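 Kinetic solubility determined in PBS at pH 7.4 by UV/Vis absorbance, reported in μM.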

Cytochrome P450 2D6 = Cytochrome P450 2D6 (Homo sapiens, UniProt P10635); experiment: Inhibition of recombinant CYP2D6 (unknown origin) by fluorescence-based assay; assay type: ADME
How it was run: (§1)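 Recombinant CYP isoforms (five tested) screened for inhibition in fluorescence-based assays; IC50 in μM.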

Cytochrome P450 3A4 = Cytochrome P450 3A4 (Homo sapiens, UniProt P08684); experiment: Inhibition of recombinant CYP3A4 (unknown origin) by fluorescence-based assay; assay type: ADME
[2] = Metabolic stability in rat liver microsomes assessed as parent compound remaining at 1 uM incubated for 30 mins; assay type: ADME, Microsome; conditions: 0.5 h
How it was run: (§2)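 Test compound at 1 μM incubated 30 min with human, rat or mouse liver microsomes (1 mg/mL); parent remaining expressed as %.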

[3] = Metabolic stability in mouse liver microsomes assessed as parent compound remaining at 1 uM incubated for 30 mins; assay type: ADME, Microsome; conditions: 0.5 h; how it was run: as §2
[4] = Metabolic stability in human liver microsomes assessed as parent compound remaining at 1 uM incubated for 30 mins; assay type: ADME, Microsome; conditions: for Stabilty: microsomes, 0.5 h, 1 µM; how it was run: as §2
Cytochrome P450 1A2 = biological target: T1, Cytochrome P450 1A2 (Homo sapiens, UniProt P05177); experiment: Inhibition of recombinant CYP1A2 (unknown origin) by fluorescence-based assay; assay type: ADME; how it was run: as §1
T1 sequence (P05177 whole entry): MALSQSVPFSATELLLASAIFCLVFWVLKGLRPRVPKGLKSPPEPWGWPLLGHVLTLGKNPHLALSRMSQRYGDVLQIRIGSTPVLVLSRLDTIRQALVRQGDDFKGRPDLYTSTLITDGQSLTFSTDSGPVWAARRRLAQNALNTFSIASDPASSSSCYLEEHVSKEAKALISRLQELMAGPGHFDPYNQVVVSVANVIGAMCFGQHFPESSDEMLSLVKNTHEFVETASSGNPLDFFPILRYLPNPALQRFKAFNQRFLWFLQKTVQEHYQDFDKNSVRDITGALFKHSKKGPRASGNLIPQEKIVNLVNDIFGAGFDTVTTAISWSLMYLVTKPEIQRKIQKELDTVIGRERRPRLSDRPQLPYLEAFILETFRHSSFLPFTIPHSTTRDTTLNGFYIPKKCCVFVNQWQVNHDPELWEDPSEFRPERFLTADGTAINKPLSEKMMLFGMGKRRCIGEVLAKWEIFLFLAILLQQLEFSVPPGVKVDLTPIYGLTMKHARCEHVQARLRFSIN

Cytochrome P450 2C9 = Cytochrome P450 2C9 (Homo sapiens, UniProt P11712); experiment: Inhibition of recombinant CYP2C9 (unknown origin) by fluorescence-based assay; assay type: ADME; how it was run: as §1
Cytochrome P450 2C19 = Cytochrome P450 2C19 (Homo sapiens, UniProt P33261); experiment: Inhibition of recombinant CYP2C19 (unknown origin) by fluorescence-based assay; assay type: ADME; how it was run: as §1
Cytochrome P450 2C19, sequence (P33261 whole entry): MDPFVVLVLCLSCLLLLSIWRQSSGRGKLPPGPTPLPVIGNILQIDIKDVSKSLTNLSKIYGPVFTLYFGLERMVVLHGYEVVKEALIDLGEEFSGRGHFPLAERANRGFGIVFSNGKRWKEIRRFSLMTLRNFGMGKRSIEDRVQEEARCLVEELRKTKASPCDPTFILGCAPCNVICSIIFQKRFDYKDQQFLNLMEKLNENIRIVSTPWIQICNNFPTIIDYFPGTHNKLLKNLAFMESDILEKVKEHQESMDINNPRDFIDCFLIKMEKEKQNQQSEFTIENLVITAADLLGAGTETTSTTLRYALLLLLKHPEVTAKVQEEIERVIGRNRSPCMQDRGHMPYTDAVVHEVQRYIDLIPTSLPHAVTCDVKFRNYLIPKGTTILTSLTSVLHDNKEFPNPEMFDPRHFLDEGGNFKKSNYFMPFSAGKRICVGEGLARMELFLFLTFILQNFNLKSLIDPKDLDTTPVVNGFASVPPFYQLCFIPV

Cytochrome P450 2D6, sequence (P10635 whole entry, canonical isoform): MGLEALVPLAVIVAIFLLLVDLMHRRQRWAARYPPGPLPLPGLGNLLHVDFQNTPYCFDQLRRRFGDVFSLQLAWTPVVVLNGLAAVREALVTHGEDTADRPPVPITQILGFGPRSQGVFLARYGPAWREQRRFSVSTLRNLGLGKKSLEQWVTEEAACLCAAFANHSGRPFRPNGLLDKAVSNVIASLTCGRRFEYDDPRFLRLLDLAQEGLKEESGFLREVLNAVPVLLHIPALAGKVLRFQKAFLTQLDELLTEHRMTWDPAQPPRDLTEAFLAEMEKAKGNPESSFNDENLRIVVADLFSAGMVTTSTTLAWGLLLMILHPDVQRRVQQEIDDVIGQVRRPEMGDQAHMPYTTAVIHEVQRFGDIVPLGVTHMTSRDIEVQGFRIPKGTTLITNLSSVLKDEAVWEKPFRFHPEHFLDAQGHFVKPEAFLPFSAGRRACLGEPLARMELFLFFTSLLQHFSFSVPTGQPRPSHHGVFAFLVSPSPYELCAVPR
Cytochrome P450 3A4, sequence (P08684 whole entry): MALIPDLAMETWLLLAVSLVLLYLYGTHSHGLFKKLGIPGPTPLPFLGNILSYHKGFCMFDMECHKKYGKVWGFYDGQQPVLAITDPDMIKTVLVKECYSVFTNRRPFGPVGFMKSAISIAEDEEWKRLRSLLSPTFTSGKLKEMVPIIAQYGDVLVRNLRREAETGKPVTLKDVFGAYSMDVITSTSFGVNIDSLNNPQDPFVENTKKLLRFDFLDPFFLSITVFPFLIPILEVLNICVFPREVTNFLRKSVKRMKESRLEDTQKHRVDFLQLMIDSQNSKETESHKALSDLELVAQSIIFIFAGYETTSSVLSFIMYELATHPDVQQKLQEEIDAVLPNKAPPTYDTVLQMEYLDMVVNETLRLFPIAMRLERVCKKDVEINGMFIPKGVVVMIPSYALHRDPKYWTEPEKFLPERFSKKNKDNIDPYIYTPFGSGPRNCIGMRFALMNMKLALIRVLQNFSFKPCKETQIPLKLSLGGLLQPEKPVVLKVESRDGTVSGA
Cytochrome P450 2C9, sequence (P11712 whole entry): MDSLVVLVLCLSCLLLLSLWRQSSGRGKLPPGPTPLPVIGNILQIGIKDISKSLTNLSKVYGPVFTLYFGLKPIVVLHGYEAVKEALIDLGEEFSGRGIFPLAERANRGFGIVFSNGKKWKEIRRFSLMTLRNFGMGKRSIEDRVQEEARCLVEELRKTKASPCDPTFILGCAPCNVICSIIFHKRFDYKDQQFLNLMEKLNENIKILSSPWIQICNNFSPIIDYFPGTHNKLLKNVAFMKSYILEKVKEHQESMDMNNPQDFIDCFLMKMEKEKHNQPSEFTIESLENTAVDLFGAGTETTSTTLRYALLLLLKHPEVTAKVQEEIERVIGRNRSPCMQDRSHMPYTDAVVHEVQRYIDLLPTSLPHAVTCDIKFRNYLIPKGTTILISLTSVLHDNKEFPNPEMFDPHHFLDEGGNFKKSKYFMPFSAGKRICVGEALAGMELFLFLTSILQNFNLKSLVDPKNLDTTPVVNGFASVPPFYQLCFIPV

| Structure (SMILES) | IC50 (Gamma-secretase) [nM] | solubility kinetic [1] [µM] | Stabilty [2] [%] | Stabilty [3] [%] | Stabilty [4] [%] | further results |
| --- | --- | --- | --- | --- | --- | --- |
| COc1nc(-c2csc(Nc3c4c(nn3CCN3CCCCC3)CCCC4)n2)ccc1-n1cnc(C)c1 | 208 | 46 (≈ 23.9 µg/mL) |  |  |  |  |
| COc1nc(-c2csc(Nc3cc(C(C)(C)C)nn3CC(F)(F)F)n2)ccc1-n1cnc(C)c1 | 73 | 1.7 (≈ 0.836 µg/mL) | 90 | 93 | 47 | IC50 (Cytochrome P450 2D6): > 100000 nM; IC50 (Cytochrome P450 3A4): 1000 nM; IC50 (Cytochrome P450 1A2): 18000 nM; IC50 (Cytochrome P450 2C9): 20000 nM; IC50 (Cytochrome P450 2C19): 9000 nM |
| COc1nc(-c2csc(Nc3c4c(nn3CCN3CCOCC3)CCCC4)n2)ccc1-n1cnc(C)c1 | 177 | 70 (≈ 36.4 µg/mL) | 22 | 11 | 0 |  |
| COc1nc(-c2csc(Nc3c4c(nn3C)CCCC4)n2)ccc1-n1cnc(C)c1 | 105 | 15 (≈ 6.32 µg/mL) | 60 | 34 | 36 |  |
| COc1nc(-c2csc(Nc3c4c(nn3CC(F)(F)F)CCCC4)n2)ccc1-n1cnc(C)c1 | 57 | 7.4 (≈ 3.62 µg/mL) | 41 | 39 | 13 |  |
| COCCn1nc2c(c1Nc1nc(-c3ccc(-n4cnc(C)c4)c(OC)n3)cs1)CCCC2 | 144 | 20 (≈ 9.31 µg/mL) | 45 | 29 | 1.8 |  |
| COc1cc(-c2csc(Nc3c4c(nn3C)CCCC4)n2)ccc1-n1cnc(C)c1 | 148 |  |  |  |  |  |
| COc1nc(-c2csc(Nc3cc(C(F)(F)F)nn3C(C)(C)C)n2)ccc1-n1cnc(C)c1 | 126 | < 1.6 |  |  |  |  |
| COc1nc(-c2csc(Nc3cc(C(C)(C)C)nn3C(C)C)n2)ccc1-n1cnc(C)c1 | 64 | 23 (≈ 10.4 µg/mL) | 75 | 40 | 21 | IC50 (Cytochrome P450 2D6): > 100000 nM; IC50 (Cytochrome P450 3A4): 2300 nM; IC50 (Cytochrome P450 1A2): > 100000 nM; IC50 (Cytochrome P450 2C9): 14000 nM; IC50 (Cytochrome P450 2C19): 14000 nM |
| CCn1nc2c(c1Nc1nc(-c3ccc(-n4cnc(C)c4)c(OC)n3)cs1)CCC2(C)C | 109 | 8.8 (≈ 3.96 µg/mL) | 61 | 49 | 31 | IC50 (Cytochrome P450 2D6): > 100000 nM; IC50 (Cytochrome P450 3A4): 750 nM; IC50 (Cytochrome P450 1A2): > 100000 nM; IC50 (Cytochrome P450 2C9): 48000 nM; IC50 (Cytochrome P450 2C19): 15000 nM |
| CCn1nc(C(C)(C)C)cc1Nc1nc(-c2ccc(-n3cnc(C)c3)nc2)cs1 | 292 | < 1.6 | 60 | 87 | 43 |  |
| COc1nc(-c2csc(Nc3c4c(nn3C3CCOCC3)CCCC4)n2)ccc1-n1cnc(C)c1 | 102 | 4.7 (≈ 2.31 µg/mL) |  |  |  |  |
| Cc1cn(-c2ccc(-c3csc(Nc4c5c(nn4C)CCCC5)n3)cn2)cn1 | > 1000 |  |  |  |  |  |
| COc1nc(-c2csc(Nc3c4c(nn3C3CCCC3)CCCC4)n2)ccc1-n1cnc(C)c1 | 83 | 1.8 (≈ 0.856 µg/mL) |  |  |  |  |
| COc1nc(-c2csc(Nc3cc(C(C)(C)C)nn3CCF)n2)ccc1-n1cnc(C)c1 | 73 | 3.3 (≈ 1.5 µg/mL) | 86 | 67 | 49 | IC50 (Cytochrome P450 2D6): > 100000 nM; IC50 (Cytochrome P450 3A4): 40 nM; IC50 (Cytochrome P450 1A2): 64000 nM; IC50 (Cytochrome P450 2C9): 4100 nM; IC50 (Cytochrome P450 2C19): 3300 nM |
| CCn1nc2c(c1Nc1nc(-c3ccc(-n4cnc(C)c4)cc3)cs1)CCCC2 | 660 |  |  |  |  |  |
| CCn1nc(C(C)(C)C)cc1Nc1nc(-c2ccc(-n3cnc(C)c3)c(OC)c2)cs1 | 96 |  |  |  |  |  |
| CCn1nc2c(c1Nc1nc(-c3ccc(-n4cnc(C)c4)c(OC)n3)cs1)CCCCC2 | 32 | 4.3 (≈ 1.93 µg/mL) | 41 | 15 | 0.1 | IC50 (Cytochrome P450 2D6): > 100000 nM; IC50 (Cytochrome P450 3A4): 11000 nM; IC50 (Cytochrome P450 1A2): > 100000 nM; IC50 (Cytochrome P450 2C9): 37000 nM; IC50 (Cytochrome P450 2C19): 85000 nM |
| COc1nc(-c2csc(Nc3c4c(nn3C(C)C)CCCC4)n2)ccc1-n1cnc(C)c1 | 46 | 3.3 (≈ 1.48 µg/mL) | 64 | 45 | 10 |  |
| CCn1nc2c(c1Nc1nc(-c3ccc(-n4cnc(C)c4)c(OC)c3)cs1)CCCC2 | 171 | 4.6 (≈ 2 µg/mL) |  |  |  |  |
| CCn1nccc1Nc1nc(-c2ccc(-n3cnc(C)c3)c(OC)n2)cs1 | > 1000 |  |  |  |  |  |
| COc1nc(-c2csc(Nc3c4c(nn3CCCO)CCCC4)n2)ccc1-n1cnc(C)c1 | 50 | 23 (≈ 10.7 µg/mL) | 52 | 32 | 17 | IC50 (Cytochrome P450 2D6): > 100000 nM; IC50 (Cytochrome P450 3A4): 2200 nM; IC50 (Cytochrome P450 1A2): > 100000 nM; IC50 (Cytochrome P450 2C9): > 100000 nM; IC50 (Cytochrome P450 2C19): 31000 nM |
| COc1nc(-c2csc(Nc3c4c(nn3CCCN3CCOCC3)CCCC4)n2)ccc1-n1cnc(C)c1 | 126 | 39 (≈ 20.9 µg/mL) | 6.4 | 0.7 | 1.9 |  |

| Structure (SMILES) | IC50 (Gamma-secretase) [nM] | solubility kinetic [1] [µM] | Stabilty [2] [%] | Stabilty [3] [%] | Stabilty [4] [%] | further results |
| --- | --- | --- | --- | --- | --- | --- |
| CCn1nc(C(C)(C)C)cc1Nc1nc(-c2ccc(-n3cnc(C)c3)c(OC)n2)cs1 | 114 | 15 (≈ 6.56 µg/mL) | 89 | 67 | 38 |  |
| Cc1cn(-c2ccc(-c3csc(Nc4cc(C(C)(C)C)nn4C)n3)cn2)cn1 | 590 |  |  |  |  |  |
| Cc1cn(-c2ccc(-c3csc(Nc4cc(C(C)(C)C)nn4C)n3)cc2)cn1 | 275 |  |  |  |  |  |
| COc1nc(-c2csc(Nc3c4c(nn3C3CCC3)CCC4)n2)ccc1-n1cnc(C)c1 | 21 | 2.7 (≈ 1.21 µg/mL) | 37 | 26 | 3 |  |
| COc1nc(-c2csc(Nc3c4c(nn3C(C)C)CCC4)n2)ccc1-n1cnc(C)c1 | 90 | 5.7 (≈ 2.48 µg/mL) | 56 | 34 | 23 |  |
| COc1nc(-c2csc(Nc3c4c(nn3C3CCCCC3)CCCC4)n2)ccc1-n1cnc(C)c1 | 63 | < 1.6 |  |  |  |  |
| COc1nc(-c2csc(Nc3c4c(nn3C3CCN(C)CC3)CCCC4)n2)ccc1-n1cnc(C)c1 | > 1000 | 92 (≈ 46.4 µg/mL) |  |  |  |  |
| CCn1nc2c(c1Nc1nc(-c3ccc(-n4cnc(C)c4)nc3)cs1)CCCC2 | > 1000 |  |  |  |  |  |
| CCCn1nc(C(C)(C)C)cc1Nc1nc(-c2ccc(-n3cnc(C)c3)c(OC)n2)cs1 | 100 | 2.1 (≈ 0.948 µg/mL) |  |  |  |  |
| COc1nc(-c2csc(Nc3cc(C(C)(C)C)nn3C(C)(C)C)n2)ccc1-n1cnc(C)c1 | 40 | < 1.6 |  |  |  |  |
| CCCn1nc2c(c1Nc1nc(-c3ccc(-n4cnc(C)c4)c(OC)n3)cs1)CCCC2 | 48 | < 1.6 |  |  |  |  |
| CCn1nc2c(c1N(C)c1nc(-c3ccc(-n4cnc(C)c4)c(OC)n3)cs1)CCCC2 | 636 | 3.4 (≈ 1.53 µg/mL) |  |  |  |  |
| COc1cc(-c2csc(Nc3cc(C(C)(C)C)nn3C)n2)ccc1-n1cnc(C)c1 | 253 |  | 76 | 92 | 60 |  |
| COc1nc(-c2csc(Nc3cc(C(F)(F)F)nn3CC(F)(F)F)n2)ccc1-n1cnc(C)c1 | 199 | 2 (≈ 1.01 µg/mL) |  |  |  |  |
| CCn1nc2c(c1Nc1nc(-c3ccc(-n4cnc(C)c4)c(O)n3)cs1)CCCC2 | 468 |  |  |  |  |  |
| CCn1nc(C(C)C)cc1Nc1nc(-c2ccc(-n3cnc(C)c3)c(OC)n2)cs1 | 184 |  |  |  |  |  |
| COc1nc(-c2csc(Nc3cc(C(C)(C)C)nn3C)n2)ccc1-n1cnc(C)c1 | 136 |  |  |  |  |  |
| COc1nc(-c2csc(Nc3c4c(nn3C(C)(C)C)CCC4)n2)ccc1-n1cnc(C)c1 | 62 | 3.9 (≈ 1.75 µg/mL) | 55 | 20 | 21 |  |
| CCn1nc(C(C)(C)C)cc1Nc1nc(-c2ccc(-n3cnc(C)c3)cc2)cs1 | 339 |  |  |  |  |  |
| Cc1cn(-c2ccc(-c3csc(Nc4c5c(nn4C)CCCC5)n3)cc2)cn1 | 453 |  | 56 | 84 |  | remaining at 0.5 h, 1 µM ([4]; liver microsomes): 55% |
| COc1nc(-c2csc(Nc3c4c(nn3C3CCOC3)CCCC4)n2)ccc1-n1cnc(C)c1 (racemic) | 102 | 19 (≈ 9.07 µg/mL) | 42 | 70 | 2.1 |  |
| CCn1nc2c(c1Nc1nc(-c3cnc(-n4cnc(C)c4)c(OC)n3)cs1)CCCC2 | 89 | < 1.6 |  |  |  |  |
